Published values collected from several papers.
Compare with care: the assays were run in different laboratories.
Target: Myosin light chain kinase, smooth muscle (MYLK, Homo sapiens, UniProt Q15746)

Structure (SMILES) | test | setting | remaining binding
C[C@H]1CCN(c2nccc(-c3cnn4ncccc34)n2)C1 | binding | 1 µM | 91%
COc1ncc2cc3ccccc3nc2c1C#N | binding, competition with immobilised ligand | 5 µM | 92%
O=C(O)[C@@H]1[C@@H](Cn2nnc3ccccc3c2=O)CC[C@H]1C(=O)c1ccc(OCCC2CCOCC2)cc1 | cell-free assay, competition with immobilised ligand | 1 µM | 100%
O=C(c1ccc(Nc2ncc(Cl)c(-c3ccc(Cl)s3)n2)cc1)N1CCC(N2CCCC2)CC1 | binding, competition with immobilised ligand | 1 µM | 66%
CC(=O)c1c(NS(C)(=O)=O)c2cc(-c3ccc(Cl)cc3)c(-c3ccc(Cl)cc3Cl)nc2n(C)c1=O | cell-free assay, competition with immobilised ligand | 1 µM | 93%
CCN1CCN(Cc2ccc(C(=O)Nc3ccc(C)c(Oc4ccc5c(c4)CC(=O)N5)c3)cc2C(F)(F)F)CC1 | binding, competition with immobilised ligand | 1 µM | 100%
N[C@@H]1CCN(c2nccc(-c3cnn4ncccc34)n2)C1 | binding | 1 µM | 100%
O=C(Nc1c[nH]nc1C(=O)NC1CCNCC1)c1cc(F)cc(F)c1 | binding, competition with immobilised ligand | 1 µM | 100%
CO[C@@H](C)c1c(Nc2ccc([C@H](N(C)C(=O)C3CCS(=O)(=O)CC3)C(F)(F)F)cc2)cnc2cc(Cl)nn12 | cell-free assay, competition with immobilised ligand | 1 µM | 95%
O=C(c1ccc(Nc2nccc(-c3cc4ccccc4s3)n2)cc1)N1CCC(N2CCCC2)CC1 | binding, competition with immobilised ligand | 1 µM | 61%
CNC(=O)[C@@H]1CC[C@@H](n2c(-c3ccc4cnccc4c3)nc3ccc(C(=O)NCc4cccc(C(N)=O)c4)cc32)C1 | binding, competition with immobilised ligand | 1 µM | 100%
COc1ccnn2ncc(-c3ccnc(N(C)C)n3)c12 | binding | 1 µM | 100%
O=C(NCCCN1CCOCC1)c1ccc(Nc2nccc(-c3cc4ccccc4s3)n2)cc1 | binding, competition with immobilised ligand | 1 µM | 94%
COc1cnc(Nc2cccc(S(N)(=O)=O)c2)nc1N1CCN(c2ccccc2)C(=O)C1 | binding, competition with immobilised ligand | 1 µM | 97%
CS(=O)(=O)N1CCCC(NC(=O)[C@H](CCC2CCCCC2)NC(=O)c2ccc(CNC(=O)c3cnc4ccccn34)cc2)C1 (stereo partly drawn) | cell-free assay, competition with immobilised ligand | 0.1 µM | 100%
CN(C)c1ncc(F)c(-c2cnn3ncccc23)n1 | binding | 1 µM | 98%
C[C@@]1(Cc2ccc(C#N)cc2)C(=O)N(c2cc(Cl)cc(Cl)c2)c2ncc(C(=O)NC3(c4nc(C5CCC5)no4)CC3)n21 | cell-free assay, competition with immobilised ligand | 1 µM | 100%
c1cnn2ncc(-c3ccnc(N4CCC45COC5)n3)c2c1 | binding | 1 µM | 84%
C=CC(=O)N1CCC(C(=O)NCC(=O)N2CCN(c3nc(-c4cnc(N)nc4C(F)F)nc(N4CCOCC4)n3)CC2)CC1 | binding, competition with immobilised ligand | 1 µM | 61%
NS(=O)(=O)c1cc(NC(=O)C2(c3ccccc3Cl)CC2)ccc1Oc1cccc(Cl)c1 | cell-free assay, competition with immobilised ligand | 1 µM | 72%
CN(C)c1nccc(-c2cnn3ncccc23)n1 | binding | 1 µM | 63%
